LMP1 NFkB inh: EBV LMP1-driven NF-kappaB luciferase reporter inhibitors, primary screen, cell-based, luminescence, single point; inhibition, % at 12.5 µM; AID 504558, 2011; LMP1-induced NF-kappaB luciferase reporter cells; 350,000 tested, 0.69% active; in the data active = inhibition above about 41%;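 also: 0% = neutral control wells and 100% = reference inhibitor control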
NR2E3 ag-1: inhibitors of NR2E3-RetCOR corepressor binding, primary screen, NR2E3 agonist project, biochemical, TR-FRET, GST-NR2E3, biotin-RetCOR; 320,000 tested, 0.12% active; inhibition of corepressor binding, % at 4.78 µM; AID 2300, 2010; Photoreceptor-specific nuclear receptor (Homo sapiens), Q9Y5X4; 1536-well;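 active = percent inhibition above the cutoff of mean plus 3 SD of all tested compounds, set per screening campaign, cut at about 20% in these data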;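 also: 0% = DMSO wells and 100% = biotin wells as full block of FRET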
Target sequence (Q9Y5X4 whole entry, looked up): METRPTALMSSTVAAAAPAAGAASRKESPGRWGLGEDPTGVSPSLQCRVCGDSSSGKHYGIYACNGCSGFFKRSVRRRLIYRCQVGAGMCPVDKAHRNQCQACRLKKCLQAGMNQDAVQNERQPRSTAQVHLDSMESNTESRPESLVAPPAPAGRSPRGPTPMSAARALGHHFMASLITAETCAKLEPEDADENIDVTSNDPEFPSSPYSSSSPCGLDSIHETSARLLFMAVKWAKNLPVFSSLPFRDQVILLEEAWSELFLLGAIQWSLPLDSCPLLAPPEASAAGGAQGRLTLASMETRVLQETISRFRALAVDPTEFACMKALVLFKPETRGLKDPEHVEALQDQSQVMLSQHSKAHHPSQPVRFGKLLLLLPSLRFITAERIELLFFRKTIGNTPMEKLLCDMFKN
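Test system: GST-NR2E3 and biotin-RetCOR proteins | Quantity: 1.35 nM GST-tagged NR2E3 final | Medium: Tris pH 7.5 | Also added: 7 nM biotin-RetCOR | Dosing: Compound at 4.8 µM, single dose | Timing: 5 h at 4 °C | Detection: Time-resolved FRET | Read-out basis: Percent inhibition | Benchmarks: Biotin wells as high control, 0.6% DMSO wells as low control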
TROY signal inh: inhibitors of TROY-driven NF-kB signaling, primary screen, Q293 LMP1-TROYcd cells, NF-kB luciferase, uHTS. inhibition, % at 10 µM. Q293 LMP1-TROYcd NF-kB luciferase reporter, 4 h. AID 1347056, 2019. 360,000 tested, 0.98% active;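 active = compounds whose plate-normalised and pattern-corrected inhibition of the luciferase reporter signal at the single screening dose is 50% or more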
HIF activator: HIF pathway transcriptional activators, primary screen, cell-based, U2OS HRE-luciferase, luminescence; U2OS HRE-luciferase reporter; normalized: DMSO 0%, desferrioxamine 100%; activation, % at 7.5 µM (by protocol); 300,000 tested, 0.32% active;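 active = mean activation of at least 10% of the iron chelator positive control signal, with at least half of replicates also reaching 10%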
NR2E3 ag-2: NR2E3 agonists in two-hybrid cells, primary screen, cell-based, luminescence, CHO-S, Gal4-NCOR/VP16-NR2E3 | Photoreceptor-specific nuclear receptor (Homo sapiens), Q9Y5X4 | luciferase | inhibition of corepressor binding, % at 3.98 µM | 360,000 tested, 0.35% active | AID 602229, 2012;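 active = inhibition above the mean of all tested compounds plus 3 SD, cut at about 70% in these data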;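 also: 0% = DMSO with NR2E3 transfected cells and 100% = cells lacking NR2E3 construct; higher means lower luciferase signal from less NR2E3 corepressor binding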
* marks the source's active call; other numbers are inactive results; . = no result shown. An excerpt weighted towards active compounds, which were near 2% of everything screened.

SMILES	LMP1 NFkB inh	NR2E3 ag-1	TROY signal inh	HIF activator	NR2E3 ag-2
CCN(CC)c1ccc(/C=N/NC(=O)c2c(Cl)cnn2C)c(O)c1	51.8*	-2.7	-13.1	14.9*	-45.4
CN(C)c1ccc(C(O)Cc2nc3ccccc3n2C)cc1 (stereo not drawn)	11.3	-1.3	79.3*	-3.3	-12.6
Cc1ccc(NS(=O)(=O)c2ccc(-c3cnc(C4CC4)o3)cc2)cc1	8.9	-4.0	26.0	0.4	36.8
CSc1nc2ccccc2nc1N(C)S(=O)(=O)c1ccc(C)cc1	5.0	0.3	12.2	0.0	3.9
Cc1cc(C(=O)COC(=O)c2ccc(O)cc2)c(C)n1CC1CCCO1 (stereo not drawn)	-15.1	1.0	61.5*	0.8	-86.1
Cc1ccc(-c2nn(-c3ccccc3)cc2C(=O)Nc2ccc(C(=O)O)cc2)cc1	-3.0	-1.9	-41.4	0.6	-42.2
CCCCC(=O)NC(c1ccc(Cl)cc1)c1ccc2cccnc2c1O (stereo not drawn)	67.1*	-3.7	14.8	86.3*	-0.2
O=c1c2c(nc3c(-c4ccc(Cl)cc4)c[nH]n13)CCCC2	52.9*	-1.0	31.7	-0.3	28.6
CC(NC(=O)c1ccc(Br)cc1)c1ccc2c(c1)CCCC2 (stereo not drawn)	-5.3	2.1	16.7	0.1	-2.9
CN(C)C(=O)CNc1ccn2nc(-c3cccc(Cl)c3)cc2n1	.	.	-15.1	.	-77.5
O=C1c2cccc3c(O)ccc(c23)C(=O)N1c1ccc(Cl)cc1	60.2*	0.5	-9.2	-0.3	17.5
O=C(Nc1cccnc1)c1ccc(COc2cc(Cl)ccc2Cl)o1	-14.8	2.1	.	0.9	-106.0
O=[N+]([O-])c1ccc(-c2nc(Nc3cccc(O)c3)c3ccccc3n2)cc1	-15.8	-2.4	82.3*	-0.9	-9.9
CN1CCN(C(CNC(=O)c2ccc(Br)o2)c2ccc(F)cc2)CC1 (stereo not drawn)	-4.1	1.0	-32.8	0.3	-4.0
Cc1cccnc1NC(=O)c1ccc(S(=O)(=O)NCc2ccco2)cc1	-0.9	-0.4	-2.2	-0.2	-27.9
CCCC(=O)NC(c1ccc(Cl)cc1Cl)c1ccc2cccnc2c1O (stereo not drawn)	62.8*	2.9	34.3	74.2*	-24.2
S=C(NCCSCc1ccc(Cl)cc1Cl)Nc1ccccc1	-4.2	3.7	38.4	-0.5	48.5
O=C(O)[C@@H]1[C@H]2C[C@H]3c4[nH]c5ccccc5c4CCN3C[C@@H]2CC[C@@H]1O	64.8*	3.8	12.3	.	-6.3
COc1ccc(Cn2c(=O)[nH]c3cc(C(=O)N4CCN(c5ccccn5)CC4)ccc3c2=O)cc1	2.7	5.4	14.1	-0.6	4.4
CCCCCCn1nc(C(=O)Nc2nc3c(s2)CCCC3)c2ccccc2c1=O	-0.1	-1.1	-14.3	10.3*	-1.7
O=S(=O)(Nc1nc(CN2CCOCC2)nc2sc3c(c12)CCCC3)c1cc(F)ccc1F	10.0	-0.2	4.0	0.1	-15.3
Cc1c(/C(O)=C2\C(=O)C(=O)N(CCCN(C)C)C2c2ccccc2)cnn1-c1ccccc1 (stereo not drawn)	13.1	.	86.2*	.	44.8
CC(C)c1ccc(C(O)Cc2nc3ccccc3n2C)cc1 (stereo not drawn)	-6.2	-1.9	48.7	1.7	-37.2
Cc1nc(N2CCc3ccccc3C2)[nH]c(=O)c1Cc1ccccc1	-3.6	7.2	-5.8	-0.1	-1.0
COc1cc(C(=O)NC(CCSC)C(=O)Nc2ccc(N3CCOCC3)cc2)cc(OC)c1OC (stereo not drawn)	8.8	.	-3.6	.	-1.8
SMILES	LMP1 NFkB inh	NR2E3 ag-1	TROY signal inh	HIF activator	NR2E3 ag-2
O=C1/C(=C\c2cc([N+](=O)[O-])ccc2O)SC(=S)N1Cc1ccc(Cl)cc1	-3.3	3.9	52.7*	0.0	-21.4
COc1ccc2cc3c(N)nn(C(=O)Cc4c[nH]c5ccccc45)c3nc2c1	75.3*	7.0	67.0*	14.2*	9.8
COc1ccc(-c2ccc(-c3cc(=O)oc4cc(OC)c(OC)c(OC)c34)cc2)cc1	-2.7	.	-13.6	.	-10.6
Cn1nc(C(=O)Nc2ccccc2N2CCCC2)c2ccccc2c1=O	2.7	0.5	-10.7	-0.3	-20.9
Cc1cccc(C)c1N1C(=O)CCC(C)(C)C1=O	49.8*	-0.8	2.4	-21.8	-6.1
COc1ccccc1N1CCNC(C)C1=O (stereo not drawn)	5.2	3.1	7.3	-0.3	-7.2
COc1nc(-c2ccccc2)nc(-c2ccccc2)c1C	.	-2.5	-9.3	0.2	-2.0
O=C(CNS(=O)(=O)Cc1ccccc1)NNc1ccccc1	.	.	55.6*	.	39.4
CN1CCN(/N=C/c2ccc(N(c3ccccc3)c3ccccc3)cc2)CC1	87.3*	-5.0	64.2*	-5.8	-7.5
CCS(=O)(=O)c1nnnn1-c1ccccc1S(C)(=O)=O	50.8*	1.3	0.6	-1.4	19.3
Nc1n[nH]c2c1C1(CCCCC1)Cc1ccccc1-2	0.6	-3.5	3.9	-0.7	-22.0
CC(=O)Nc1ccc(C(=O)OCC(=O)c2cccc([N+](=O)[O-])c2)cc1	-6.2	4.8	-20.6	0.1	-16.0
CN1CCc2c(sc(/N=C/c3c[nH]c4ccccc34)c2C#N)C1	.	-0.1	-1.7	2.1	-39.0
Cc1ccc(N2NC(C)(c3cccs3)NC2=S)cc1 (stereo not drawn)	-41.8	-1.0	25.2	5.4	-12.8
CN(C)C(CNC(=O)c1ccc(NS(=O)(=O)c2ccc(F)c(F)c2)cc1)c1ccccc1 (stereo not drawn)	0.7	0.2	-1.4	-0.1	-14.3
CCN(CC(=O)NCc1ccc(F)cc1)C(=O)c1cccc(S(=O)(=O)N(C)c2ccc(OC)cc2)c1	-8.9	.	-5.4	.	-73.4
CC(CNc1nc2ccccc2n2cnnc12)c1ccccc1 (stereo not drawn)	-6.9	0.4	7.9	-5.8	-27.8
CCCCC(=O)Nc1ccc(NC(=O)CC)cc1OC	0.0	3.3	3.0	18.5*	-16.3
Cc1nnc(C)c2c(C)n(-c3ccc4ncccc4c3)c(C)c12	-1.0	-1.1	51.9*	0.1	-11.2
COc1ccc(/C=C2/SC(=S)NC2=O)cc1OCc1ccccc1	0.4	3.3	50.9*	-2.1	4.8
O=C(COC(=O)c1nc(Cl)ccc1Cl)NC(=O)c1ccccc1	0.9	1.9	11.2	-1.4	-34.2
Cn1c(=O)cc(C(=O)N/N=C/c2ccc(F)cc2)[nH]c1=O	2.1	2.7	-3.5	11.8*	-7.7

Source: PubChem BioAssay (several laboratories)
